Publication PMC4303305 (Biochemistry, 2014)
Read-outs that look alike come from different tables or passages of the source.

Experiments:
[1] = cited from earlier work
[2] = Size-exclusion FPLC retention of nitrophorins, mutants and ligand complexes; format: physicochemical, Rhodnius prolixus; conditions: under any conditions / at any pH
Outline: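 Analytical run on Superdex75 at 4 °C in 100 mM sodium acetate, NaCl added to 220 mM total ionic strength. Protein at 1 mM was run at pH 5.0, 5.25, 5.5 and 5.75. Separately, protein from 1 to 0.025 mM was run at pH 5.0. Elution position compared with molecular weight standards.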

[3] = Stopped-flow kinetics of release of NO from the nitrophorins; format: binding, Rhodnius prolixus
Outline: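 Stopped-flow measurement of NO release from NO-bound nitrophorins with native or M0-bearing N-termini. Dissociation Kd obtained at pH 5.0 and 7.5 in dilute solution, 5–10 μM protein in 100 mM sodium phosphate buffer.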

Substance | NO Kd (NO dissociation) ([1]; pH 5.0, ref 29) | NO Kd (NO dissociation) ([1]; pH 7.5) | NO Kd (NO dissociation) ([1]; column pH 7.5, measured at pH 8.0 rather than pH 7.5 (footnote a)) | NO Kd (NO dissociation) ([1]; pH 5.0, ref 17) | dimer formation [2] | factor by which having M0 present increased the Kd for the loss of NO ([3]; pH 5.0) | factor by which having M0 present increased the Kd for the loss of NO ([3]; pH 7.5)
NP2(D1A): D1A mutant of NP2, no M0 present | 0.015 ± 0.005 s^–1 | 0.089 ± 0.002 s^–1 |  |  |  |  | 
(M0)NP2: recombinant NP2 retaining M0 (N-terminus MDCST...) | 0.049 ± 0.002 s^–1 | 0.161 ± 0.005 s^–1 | 0.12 ± 0.01 ^a s^–1 | 0.05 ± 0.01 s^–1 | do not form dimers |  | 
NP2: nitrophorin 2 of Rhodnius prolixus; in b68 named without construct |  |  |  |  |  | 1.6 | 1.7
